High-throughput results deposited in PubChem by several laboratories.
Most compounds without a hit are left out; they make up all but 4.6% or so of the library.
ALR inh – human ALR oxidase inhibition via reduced H2O2; 290,000 tested, 3.8% active; inhibition, % (test concentration not listed); purified ALR, DTT oxidation, H2O2 HRP-luminol luminescence; P55789;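 active = mean replicate inhibition above about 79%, with every replicate also reaching it, limit read from the data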
Target sequence (P55789 whole entry, looked up): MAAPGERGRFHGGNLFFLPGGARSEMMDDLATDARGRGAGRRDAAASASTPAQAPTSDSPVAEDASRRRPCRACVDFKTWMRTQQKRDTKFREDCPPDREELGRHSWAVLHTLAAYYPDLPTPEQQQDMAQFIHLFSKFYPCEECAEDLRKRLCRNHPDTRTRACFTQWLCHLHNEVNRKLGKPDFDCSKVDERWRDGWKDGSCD
Arrestin-AP2 inh – human beta-arrestin and AP2 interaction inhibition | FITC-arrestin peptide / GST-AP2 beads, flow cytometry; AP2 beta2 appendage carries R879A mutation | 340,000 tested, 0.31% active | inhibition, % at 10 µM;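 active = inhibition above a set limit, near 3 SD of compounds lacking own fluorescence, cut at about 54% in these data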
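Assay system: GST-AP2 R879A bound to glutathione beads, E. coli-expressed; Medium: PBS with 0.05% Tween 20 and 0.1% BSA; Also added: fluorescein-tagged arrestin peptide at 50 nM final; Timing: 12 min plus 1 h, RT; Measured by: flow cytometry, FL1 (488/535 nm); Evaluation: percent drop in bead-associated FITC signal.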
NLRP3 yeast inh – inhibitors of NALP3 inflammasome in yeast; Yeast reconstituted NLRP3/ASC/caspase-1, beta-gal luminescence, 24 h; inhibition, % at 10 µM; 330,000 tested, 0.39% active;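 active = inhibition of 50% or more; inactive = inhibition below 50%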
PolyA inhibitor – inhibitors of polyadenylation in S. cerevisiae; S. cerevisiae SKY197-pL101 polyadenylation reporter, beta-gal luminescence; efflux-impaired pdr1/pdr3 knockout yeast; score 100 = 6 SD above DMSO; activity score, % at 12 µM; 300,000 tested, 0.02% active;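 active = lowest replicate activity score at least 50, where 100 means six control SD above control mean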;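 note: yeast exposed to compound for 9 h at 30 °C; higher score means more reporter readthrough which indicates perturbed polyadenylation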
NALP1 yeast inh – blocks the NALP1 inflammasome reconstituted in yeast; S. cerevisiae NALP1/ASC/caspase-1 growth, X-gal OD620, 72 h; inhibition, % at 10 µM; 280,000 tested, 0.61% active; in the data active = inhibition mostly above about 24%, no sharp cut-off; inactive = mostly below about 32%
DSG3 Ab inh – blocks pemphigus antibody binding to human desmoglein-3 | P32926 | DSG3-coupled beads, scFv-anti-DSG3-GFP binding, flow cytometry; stronger effect = lower value | binding (percent of control), % at 10 µM | 310,000 tested, 0.48% active;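 active = binding more than 3 SD below its plate's average and above zero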;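 note: hits lower antibody fragment binding to DSG3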
Hits are given with their value.

What do the screens show for `COCc1ccc(C(=O)N2CCCC(Nc3ccc(C(C)C)cc3)C2)s1` (stereo not given)?
ALR inh: 93; Arrestin-AP2 inh: inactive; NLRP3 yeast inh: inactive; PolyA inhibitor: inactive; NALP1 yeast inh: inactive; DSG3 Ab inh: inactive

How did COCCNC(=O)CN1CCOc2ccccc21 do in these assays?
Arrestin-AP2 inh: inactive; NLRP3 yeast inh: inactive; PolyA inhibitor: inactive; NALP1 yeast inh: inactive; DSG3 Ab inh: inactive

Results for COc1cccc(CN(C)C(=O)c2ccc(Cl)c(S(=O)(=O)N3CCCCCC3)c2)c1OC ?
Arrestin-AP2 inh: inactive; DSG3 Ab inh: inactive

What do the screens show for `CC(=O)N1Cc2cc(N)ccc2Oc2ccccc21`?
ALR inh: 89; Arrestin-AP2 inh: inactive; NLRP3 yeast inh: inactive; PolyA inhibitor: inactive; NALP1 yeast inh: inactive; DSG3 Ab inh: inactive

How did Cc1nn(CCc2n[nH]c(=S)n2-c2ccc(F)cc2)c(C)c1[N+](=O)[O-] do in these assays?
ALR inh: 81; Arrestin-AP2 inh: inactive; NLRP3 yeast inh: inactive; PolyA inhibitor: inactive; NALP1 yeast inh: inactive; DSG3 Ab inh: inactive

Results for CCn1cc(C(=O)NC(=S)Nc2ccccc2[N+](=O)[O-])cn1 ?
ALR inh: 99; Arrestin-AP2 inh: inactive; NLRP3 yeast inh: inactive; PolyA inhibitor: inactive; NALP1 yeast inh: inactive; DSG3 Ab inh: inactive

What do the screens show for `O=C1C(Nc2ccccc2)=C(N2CCCCC2)C(=O)c2ccccc21`?
ALR inh: inactive; Arrestin-AP2 inh: inactive; NLRP3 yeast inh: inactive; PolyA inhibitor: inactive; NALP1 yeast inh: inactive; DSG3 Ab inh: inactive

Results for O=C(NCc1ccco1)C1CCN(S(=O)(=O)c2cccc3cccnc23)CC1 ?
ALR inh: inactive; Arrestin-AP2 inh: inactive; NLRP3 yeast inh: inactive; PolyA inhibitor: inactive; NALP1 yeast inh: inactive; DSG3 Ab inh: inactive

Results for O=C(O)c1ccc(-n2c(O)c(C=C3N=c4ccccc4=N3)sc2=S)cc1 ?
ALR inh: 99; Arrestin-AP2 inh: inactive; NLRP3 yeast inh: inactive; PolyA inhibitor: inactive; NALP1 yeast inh: inactive; DSG3 Ab inh: inactive

Results for CCc1ccc(NC(=O)c2cc(S(=O)(=O)N3CCCC3)c[nH]2)cc1 ?
ALR inh: inactive; Arrestin-AP2 inh: inactive; NLRP3 yeast inh: inactive; PolyA inhibitor: inactive; NALP1 yeast inh: inactive; DSG3 Ab inh: inactive

Results for CCC(=O)Oc1ccc(C/C(=N\O)c2ccc(O)cc2O)o1 ?
ALR inh: 98; Arrestin-AP2 inh: inactive; NLRP3 yeast inh: inactive; PolyA inhibitor: inactive; NALP1 yeast inh: inactive; DSG3 Ab inh: inactive

How did O=C(NCc1ccco1)c1cnc2ccccn2c1=O do in these assays?
ALR inh: inactive; Arrestin-AP2 inh: inactive; NLRP3 yeast inh: inactive; PolyA inhibitor: inactive; DSG3 Ab inh: inactive

What do the screens show for `COc1ccc(O)c(-c2cc(-c3ccccc3[N+](=O)[O-])[nH]n2)c1`?
ALR inh: 99; Arrestin-AP2 inh: inactive; NLRP3 yeast inh: inactive; PolyA inhibitor: inactive; NALP1 yeast inh: inactive; DSG3 Ab inh: inactive

How did CC(=O)c1cccc(NC(=O)CSc2nc(=O)n(CCCN3CCOCC3)c3c2CCC3)c1 do in these assays?
ALR inh: 97.8; Arrestin-AP2 inh: inactive; NLRP3 yeast inh: inactive; PolyA inhibitor: inactive; DSG3 Ab inh: inactive

How did Cc1c(C(=O)Nc2ccc(S(N)(=O)=O)cc2)oc2ccc(Cl)cc12 do in these assays?
ALR inh: inactive; Arrestin-AP2 inh: inactive; NLRP3 yeast inh: inactive; PolyA inhibitor: inactive; NALP1 yeast inh: inactive; DSG3 Ab inh: inactive

What do the screens show for `CC(C)C1C(=O)N(Cc2cn(CC3CCCCC3)nn2)CCS(=O)(=O)N1Cc1ccc(-c2ccccc2)cc1` (stereo not given)?
DSG3 Ab inh: inactive

How did O=C(Oc1ccccc1-c1csnn1)c1cccs1 do in these assays?
ALR inh: 99; Arrestin-AP2 inh: inactive; NLRP3 yeast inh: inactive; PolyA inhibitor: inactive; NALP1 yeast inh: inactive; DSG3 Ab inh: inactive

How did CC(=O)Nc1ccc(NC(=O)CSc2nnc(-c3cccnc3)o2)cc1 do in these assays?
ALR inh: 98; Arrestin-AP2 inh: inactive; NLRP3 yeast inh: inactive; PolyA inhibitor: inactive; DSG3 Ab inh: inactive

How did O=C1Nc2ccc(Br)cc2/C1=C/C(=O)c1ccccc1 do in these assays?
Arrestin-AP2 inh: inactive; DSG3 Ab inh: inactive

Results for CC(Oc1ccc2ccc(=O)oc2c1)C(=O)NC1CC(C)(C)NC(C)(C)C1 (stereo not given) ?
ALR inh: inactive; Arrestin-AP2 inh: inactive; NLRP3 yeast inh: inactive; PolyA inhibitor: inactive; NALP1 yeast inh: inactive; DSG3 Ab inh: inactive
